What all share (format): functional
Test [1] concerns Haemophilus influenzae. The experiment in a line: Antimicrobial activity against Beta-lactamase-positive, ampicillin-cluvulanate-resistant Haemophilus influenzae by broth microdilution method. An outline of the steps: (§1)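 Broth microdilution MIC in freshly prepared Haemophilus test medium per 2008 CLSI guidelines; H. influenzae ATCC 49247 and ATCC 49766 as control strains. Isolates from outpatient nasal aspirates (no prior antibiotics), cultured on blood agar with S. aureus streak and chocolate agar. PBP3 substitutions deduced from ftsI sequencing against the Rd strain; β-lactamase genes (TEM-1, ROB-1) detected by PCR.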

The test system of test [2] is Haemophilus influenzae. The experiment in a line: Antimicrobial activity against Beta-lactamase-negative, ampicillin-resistant Haemophilus influenzae by broth microdilution method. Put shortly:
as §1

Test [3] concerns Haemophilus influenzae. The experiment in a line: Antimicrobial activity against Haemophilus influenzae isolate by broth microdilution method. Put shortly: as §1
For test [4], the system named is Haemophilus influenzae. The experiment in a line: Antimicrobial activity against beta-lactamase-negative, ampicillin-sensitive Haemophilus influenzae by broth microdilution method. Put shortly:
as §1

Test [5] relates to Haemophilus influenzae. Briefly: Antimicrobial activity against Beta-lactamase-positive, ampicillin-resistant Haemophilus influenzae by broth microdilution method. Put shortly:
as §1

Test [6] concerns Haemophilus influenzae. The experiment in a line: Antimicrobial activity against Beta-lactamase-positive, ampicillin-cluvulanate-resistant Haemophilus influenzae with Asp350Asn, Met377Ile, Ser385Thr, Asn526Lys substitutions in penicillin-binding protein 3 by broth microdilution method. Put shortly:
as §1

Test [7] concerns Haemophilus influenzae. Briefly: Antimicrobial activity against Beta-lactamase-positive, ampicillin-cluvulanate-resistant Haemophilus influenzae with Asp350Asn, Ser357Asp, Ala437Ser, Ala502Thr, Asn526Lys substitutions in penicillin-binding protein 3 by broth microdilution method. Put shortly: as §1
The test system of test [8] is Haemophilus influenzae. Briefly: Antimicrobial activity against Beta-lactamase-positive, ampicillin-cluvulanate-resistant Haemophilus influenzae with Asp350Asn, Ser357Asp, Met377Ile, Ser385Thr, Arg517His substitutions in penicillin-binding protein 3 by broth microdilution method. An outline of the steps:
as §1

The test system of test [9] is Haemophilus influenzae. The experiment in a line: Antimicrobial activity against Beta-lactamase-negative, ampicillin-resistant Haemophilus influenzae with Ala502Val, Asn526Lys substitutions in penicillin-binding protein 3 by broth microdilution method. An outline of the steps:
as §1

The subject of test [10] is Haemophilus influenzae. The experiment in a line: Antimicrobial activity against Beta-lactamase-positive, ampicillin-cluvulanate-resistant Haemophilus influenzae with Ala368Thr, Ala502Thr, Asn526Lys substitutions in penicillin-binding protein 3 by broth microdilution method. Put shortly: as §1
For test [11], the system named is Haemophilus influenzae. The experiment in a line: Antimicrobial activity against Beta-lactamase-positive, ampicillin-cluvulanate-resistant Haemophilus influenzae with Asp350Asn, Ala437Ser substitutions in penicillin-binding protein 3 by broth microdilution method. Put shortly:
as §1

Test [12] relates to Haemophilus influenzae. Briefly: Antimicrobial activity against Beta-lactamase-negative, ampicillin-resistant Haemophilus influenzae with Gly490Glu, Asn526Lys substitutions in penicillin-binding protein 3 by broth microdilution method. An outline of the steps: as §1
The subject of test [13] is Haemophilus influenzae. The experiment in a line: Antimicrobial activity against Beta-lactamase-positive, ampicillin-cluvulanate-resistant Haemophilus influenzae with Asp350Asn, Met377Ile, Asn526Lys substitutions in penicillin-binding protein 3 by broth microdilution method. An outline of the steps: as §1
In test [14] the test system is Haemophilus influenzae. The experiment in a line: Antimicrobial activity against Beta-lactamase-negative, ampicillin-resistant Haemophilus influenzae with Asp350Asn, Met377Ile, Gly490Glu, Ala502Val, Asn526Lys substitutions in penicillin-binding protein 3 by broth microdilution method. An outline of the steps: as §1
Test [15] has as its system Haemophilus influenzae. Briefly: Antimicrobial activity against Beta-lactamase-negative, ampicillin-resistant Haemophilus influenzae with Asp350Asn, Met377Ile, Asn526Lys substitutions in penicillin-binding protein 3 by broth microdilution method. Put shortly: as §1
Test [16] relates to Haemophilus influenzae. The experiment in a line: Antimicrobial activity against Beta-lactamase-positive, ampicillin-cluvulanate-resistant Haemophilus influenzae with Asp350Asn, Ala502Thr, Asn526Lys substitutions in penicillin-binding protein 3 by broth microdilution method. Put shortly: as §1
Test [17] relates to Haemophilus influenzae. Briefly: Antimicrobial activity against Beta-lactamase-negative, ampicillin-resistant Haemophilus influenzae with Asp350Asn, Ser357Asp, Met377Ile, Ser385Thr, Leu389Phe, substitutions in penicillin-binding protein 3 by broth microdilution method. Put shortly:
as §1

Test [18] has as its system Haemophilus influenzae. Briefly: Antimicrobial activity against Beta-lactamase-negative, ampicillin-resistant Haemophilus influenzae with Asp350Asn, Ser357Asp, Met377Ile, Ser385Thr, Ala502Thr, Asn526Lys substitutions in penicillin-binding protein 3 by broth microdilution method. An outline of the steps: as §1
The test system of test [19] is Haemophilus influenzae. Briefly: Antimicrobial activity against Beta-lactamase-negative, ampicillin-resistant Haemophilus influenzae with Ile449Val, Asn526Lys substitutions in penicillin-binding protein 3 by broth microdilution method. As to conditions: Haemophilus influenzae; read-out: MIC. Put shortly:
as §1

Test [20] concerns Haemophilus influenzae. The experiment in a line: Antimicrobial activity against Beta-lactamase-negative, ampicillin-resistant Haemophilus influenzae with Ile449Val, Ala502Thr, Asn526Lys substitutions in penicillin-binding protein 3 by broth microdilution method. An outline of the steps: as §1
The subject of test [21] is Haemophilus influenzae. The experiment in a line: Antimicrobial activity against Beta-lactamase-negative, ampicillin-resistant Haemophilus influenzae with Asp350Asn, Met377Ile, Ala502Val, Asn526Lys substitutions in penicillin-binding protein 3 by broth microdilution method. An outline of the steps: as §1
In test [22] the test system is Haemophilus influenzae. The experiment in a line: Antimicrobial activity against Beta-lactamase-negative, ampicillin-resistant Haemophilus influenzae with Asp350Asn, Ser357Asp, Ser385Thr, Leu389Phe, Ala502Thr, Asn526Lys substitutions in penicillin-binding protein 3 by broth microdilution method. An outline of the steps: as §1
Test [23] relates to Haemophilus influenzae. Briefly: Antimicrobial activity against Beta-lactamase-negative, ampicillin-resistant Haemophilus influenzae with Ser311Pro, Ala502Thr, Asn526Lys substitutions in penicillin-binding protein 3 by broth microdilution method. An outline of the steps: as §1
Test [24] deals with Haemophilus influenzae. The experiment in a line: Antimicrobial activity against Beta-lactamase-negative, ampicillin-resistant Haemophilus influenzae with penicillin-binding protein 3 by broth microdilution method. Put shortly: as §1
Test [25] relates to Haemophilus influenzae. Briefly: Antimicrobial activity against Beta-lactamase-positive, ampicillin-cluvulanate-resistant Haemophilus influenzae with Asp350Asn, Met377Ile, Gly490Glu, Ala502Val, Asn526Lys substitutions in penicillin-binding protein 3 by broth microdilution method. An outline of the steps: as §1
Test [26] has as its system Haemophilus influenzae. Briefly: Antimicrobial activity against Beta-lactamase-negative, ampicillin-resistant Haemophilus influenzae with Asp350Asn, Ser357Asp, Met377Ile, Ser385Thr, Arg517His substitutions in penicillin-binding protein 3 by broth microdilution method. An outline of the steps:
as §1

The test system of test [27] is Haemophilus influenzae. Briefly: Antimicrobial activity against Beta-lactamase-positive, ampicillin-cluvulanate-resistant Haemophilus influenzae with Ala502Val, Asn526Lys substitutions in penicillin-binding protein 3 by broth microdilution method. An outline of the steps:
as §1

Test [28] deals with Haemophilus influenzae. The experiment in a line: Antimicrobial activity against Beta-lactamase-negative, ampicillin-resistant Haemophilus influenzae with Asp350Asn, Met377Ile, Gly490Glu, Asn526Lys substitutions in penicillin-binding protein 3 by broth microdilution method. An outline of the steps:
as §1

Test [29] relates to Haemophilus influenzae. Briefly: Antimicrobial activity against Beta-lactamase-positive, ampicillin-cluvulanate-resistant Haemophilus influenzae with Ile449Val, Asn526Lys substitutions in penicillin-binding protein 3 by broth microdilution method. An outline of the steps:
as §1

Test [30] deals with Haemophilus influenzae. The experiment in a line: Antimicrobial activity against Beta-lactamase-positive, ampicillin-cluvulanate-resistant Haemophilus influenzae with Asp350Asn, Met377Ile, Ala502Val, Asn526Lys substitutions in penicillin-binding protein 3 by broth microdilution method. An outline of the steps: as §1

Values after ≈ are worked out from the molar mass of the structure shown.

Experimental findings from ChEMBL document CHEMBL1212764, “Antimicrobial resistance in Haemophilus influenzae respiratory tract isolates in Korea: results of a nationwide acute respiratory infections surveillance” (2010) are described below.

Consider `CC[C@H]1OC(=O)[C@H](C)[C@@H](O[C@H]2C[C@@](C)(OC)[C@@H](O)[C@H](C)O2)[C@H](C)[C@@H](O[C@@H]2O[C@H](C)C[C@H](N(C)C)[C@H]2O)[C@](C)(OC)C[C@@H](C)C(=O)[C@H](C)[C@@H](O)[C@]1(C)O` [CLARITHROMYCIN], for which the MIC50 against Haemophilus influenzae [1], with Haemophilus influenzae [2], in the test with Haemophilus influenzae [3], against Haemophilus influenzae [4] and in the test on Haemophilus influenzae [5] was 8 µg/mL (≈ 10.7 µM) each time. The MIC90 was determined as 16 µg/mL (≈ 21.4 µM) in the test with Haemophilus influenzae [1]; 32 µg/mL (≈ 42.8 µM) in the test on Haemophilus influenzae [2]; 16 µg/mL (≈ 21.4 µM) in the test on Haemophilus influenzae [3]; 16 µg/mL (≈ 21.4 µM) against Haemophilus influenzae [4]; 16 µg/mL (≈ 21.4 µM) in the test on Haemophilus influenzae [5].

On to `CO/N=C(\C(=O)N[C@@H]1C(=O)N2C(C(=O)O)=C(COC(N)=O)CS[C@H]12)c1ccco1` [CEFUROXIME], for which the MIC against Haemophilus influenzae [6] was determined as 2 µg/mL (≈ 4.71 µM); against Haemophilus influenzae [7], 6.5 µg/mL (≈ 15.3 µM); in the test with Haemophilus influenzae [8], 32 µg/mL (≈ 75.4 µM); against Haemophilus influenzae [9] it was 6 µg/mL (≈ 14.1 µM); against Haemophilus influenzae [10], 6.5 µg/mL (≈ 15.3 µM); against Haemophilus influenzae [11], 4 µg/mL (≈ 9.43 µM). Also, the MIC came out at 9.3 µg/mL (≈ 21.9 µM) against Haemophilus influenzae [12]; 2 µg/mL (≈ 4.71 µM) against Haemophilus influenzae [13]; 6 µg/mL (≈ 14.1 µM) in the test on Haemophilus influenzae [14]; 9.3 µg/mL (≈ 21.9 µM) against Haemophilus influenzae [15]; 6.5 µg/mL (≈ 15.3 µM) in the test with Haemophilus influenzae [16]; 13.3 µg/mL (≈ 31.3 µM) in the test on Haemophilus influenzae [17]. The MIC against Haemophilus influenzae [18] is 11.4 µg/mL (≈ 26.9 µM); in the test on Haemophilus influenzae [19], 8 µg/mL (≈ 18.9 µM); in the test on Haemophilus influenzae [20], 11.4 µg/mL (≈ 26.9 µM); against Haemophilus influenzae [21], 6 µg/mL (≈ 14.1 µM); in the test on Haemophilus influenzae [22] it was 11.4 µg/mL (≈ 26.9 µM); in the test on Haemophilus influenzae [23] it was 11.4 µg/mL (≈ 26.9 µM). Moreover, the MIC in the test with Haemophilus influenzae [24] was 2 µg/mL (≈ 4.71 µM); with Haemophilus influenzae [25], 11.4 µg/mL (≈ 26.9 µM); against Haemophilus influenzae [26], 13.3 µg/mL (≈ 31.3 µM); against Haemophilus influenzae [27], 11.4 µg/mL (≈ 26.9 µM); in the test with Haemophilus influenzae [28], 9.3 µg/mL (≈ 21.9 µM); in the test on Haemophilus influenzae [29], 4 µg/mL (≈ 9.43 µM). For the same compound, the MIC against Haemophilus influenzae [30] stood at 11.4 µg/mL (≈ 26.9 µM). Besides, the MIC50 in the test on Haemophilus influenzae [1] was 8 µg/mL (≈ 18.9 µM); against Haemophilus influenzae [2], 8 µg/mL (≈ 18.9 µM); against Haemophilus influenzae [3], 2 µg/mL (≈ 4.71 µM); with Haemophilus influenzae [4], 2 µg/mL (≈ 4.71 µM); in the test on Haemophilus influenzae [5], 2 µg/mL (≈ 4.71 µM). Also, the MIC90 with Haemophilus influenzae [1] was 32 µg/mL (≈ 75.4 µM); against Haemophilus influenzae [2] it was 16 µg/mL (≈ 37.7 µM); in the test with Haemophilus influenzae [3], 8 µg/mL (≈ 18.9 µM); against Haemophilus influenzae [4], 8 µg/mL (≈ 18.9 µM); in the test with Haemophilus influenzae [5], 8 µg/mL (≈ 18.9 µM).

Consider `N[C@@H](C(=O)N[C@@H]1C(=O)N2C(C(=O)O)=C(Cl)CS[C@H]12)c1ccccc1` [CEFACLOR ANHYDROUS], for which the MIC50 against Haemophilus influenzae [1], in the test with Haemophilus influenzae [2], in the test on Haemophilus influenzae [3], in the test with Haemophilus influenzae [4] and against Haemophilus influenzae [5] was 8 µg/mL (≈ 21.8 µM) each time. For the same compound, the MIC90 in the test with Haemophilus influenzae [1] turned out to be 64 µg/mL (≈ 174 µM); against Haemophilus influenzae [2], 32 µg/mL (≈ 87 µM); in the test on Haemophilus influenzae [3], 32 µg/mL (≈ 87 µM); against Haemophilus influenzae [4], 16 µg/mL (≈ 43.5 µM); in the test on Haemophilus influenzae [5], 32 µg/mL (≈ 87 µM).
